According to ChEMBL document CHEMBL1154876, “Synthesis and antimicrobial studies on novel sulfonamides containing 4-azidomethyl coumarin” (2010):
≈ marks a conversion by molar mass, not a printed value.

Key:
Format in all cases: functional
Enterococcus faecalis = assay: Antibacterial activity against Streptococcus faecalis MTCC 3382 after 18 hrs by broth microdilution method; conditions: MTCC 3382, 18 h
Staphylococcus aureus = assay: Antibacterial activity against Staphylococcus aureus MTCC 3160 after 18 hrs by broth microdilution method; conditions: MTCC 3160, 18 h
Bacillus subtilis = assay: Antibacterial activity against Bacillus subtilis MTCC 297 after 18 hrs by broth microdilution method; conditions: MTCC 297, 18 h
Pseudomonas aeruginosa = assay: Antibacterial activity against Pseudomonas aeruginosa MTCC 1034 after 18 hrs by broth microdilution method; conditions: MTCC 1034, 18 h
Klebsiella pneumoniae = assay: Antibacterial activity against Klebsiella pneumoniae MTCC 3384 after 18 hrs by broth microdilution method; conditions: MTCC 3384, 18 h
Escherichia coli = assay: Antibacterial activity against Escherichia coli MTCC 1089 after 18 hrs by broth microdilution method; conditions: MTCC 1089, 18 h
Candida albicans = assay: Antifungal activity against Candida albicans after 48 to 72 hrs by broth microdilution method
Summary of the method: (§1)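 Test compounds were prepared as 10 mg/ml DMSO stocks and serially diluted twofold in Sabouraud's dextrose broth over 500, 250, 125, 62.5, 31.25, 16, 8, 4, 2 and 1, alongside fluconazole as reference. Plates were inoculated with 1–5 × 10⁴ cfu/ml and held at 25 °C for 48–72 h. The MIC was the lowest concentration showing no visible growth.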

Aspergillus fumigatus = assay: Antifungal activity against Aspergillus fumigatus after 48 to 72 hrs by broth microdilution method; summary of the method: as §1
Aspergillus niger = assay: Antifungal activity against Aspergillus niger after 48 to 72 hrs by broth microdilution method; summary of the method: as §1
Penicillium chrysogenum = assay: Antifungal activity against Penicillium chrysogenum after 48 to 72 hrs by broth microdilution method; summary of the method: as §1
Mucor = assay: Antifungal activity against Mucor fuscus after 48 to 72 hrs by broth micro dilution method; summary of the method: as §1
Fusarium oxysporum = assay: Antifungal activity against Fusarium oxysporum after 48 to 72 hrs by broth microdilution method; summary of the method: as §1

SMILES | MIC (Enterococcus faecalis) | MIC (Staphylococcus aureus) | MIC (Bacillus subtilis) | MIC (Pseudomonas aeruginosa) | MIC (Klebsiella pneumoniae) | MIC (Escherichia coli) | MIC (Candida albicans) | MIC (Aspergillus fumigatus) | MIC (Aspergillus niger) | MIC (Penicillium chrysogenum) | MIC (Mucor) | MIC (Fusarium oxysporum)
Cc1ccc(NS(=O)(=O)c2cc3c(CN=[N+]=[N-])cc(=O)oc3cc2C)cc1Cl | 8 µg/mL (≈ 19.1 µM) | 8 µg/mL (≈ 19.1 µM) | 4 µg/mL (≈ 9.55 µM) | 1 µg/mL (≈ 2.39 µM) | 8 µg/mL (≈ 19.1 µM) | > 500 µg/mL | 31.2 µg/mL (≈ 74.6 µM) | 16 µg/mL (≈ 38.2 µM) | 16 µg/mL (≈ 38.2 µM) | 4 µg/mL (≈ 9.55 µM) | 16 µg/mL (≈ 38.2 µM) | 1 µg/mL (≈ 2.39 µM)
Cc1cc2oc(=O)cc(CN=[N+]=[N-])c2cc1S(=O)(=O)Nc1ccccc1Cl | 1 µg/mL (≈ 2.47 µM) | 1 µg/mL (≈ 2.47 µM) | 125 µg/mL (≈ 309 µM) | 31.2 µg/mL (≈ 77.2 µM) | 1 µg/mL (≈ 2.47 µM) | > 500 µg/mL | 62.5 µg/mL (≈ 154 µM) | 31.2 µg/mL (≈ 77.2 µM) | 62.5 µg/mL (≈ 154 µM) | 31.2 µg/mL (≈ 77.2 µM) | 16 µg/mL (≈ 39.5 µM) | 4 µg/mL (≈ 9.88 µM)
Cc1cc2oc(=O)cc(CN=[N+]=[N-])c2cc1S(=O)(=O)Cl | 31.2 µg/mL (≈ 99.6 µM) | 4 µg/mL (≈ 12.8 µM) | 31.2 µg/mL (≈ 99.6 µM) | 125 µg/mL (≈ 398 µM) | 125 µg/mL (≈ 398 µM) | 125 µg/mL (≈ 398 µM) | 8 µg/mL (≈ 25.5 µM) | 8 µg/mL (≈ 25.5 µM) | 8 µg/mL (≈ 25.5 µM) | 4 µg/mL (≈ 12.8 µM) | 2 µg/mL (≈ 6.38 µM) | 2 µg/mL (≈ 6.38 µM)
Cc1cc2oc(=O)cc(CN=[N+]=[N-])c2cc1S(=O)(=O)Nc1ccc(Cl)cc1 | 4 µg/mL (≈ 9.88 µM) | 8 µg/mL (≈ 19.8 µM) | 16 µg/mL (≈ 39.5 µM) | 1 µg/mL (≈ 2.47 µM) | 1 µg/mL (≈ 2.47 µM) | > 500 µg/mL | 8 µg/mL (≈ 19.8 µM) | 125 µg/mL (≈ 309 µM) | 31.2 µg/mL (≈ 77.2 µM) | 16 µg/mL (≈ 39.5 µM) | 16 µg/mL (≈ 39.5 µM) | 1 µg/mL (≈ 2.47 µM)
